Test results reported in ChEMBL document CHEMBL4706729, “Discovery of the First Orally Available, Selective K1.1 Inhibitor: In Vitro and In Vivo Activity of an Oxadiazole Series” (ACS Med Chem Lett, 2021).

How the values were obtained:
[1] = Half life in CD-1 mouse at 0.5 mg/kg, iv; assay type: ADME, organism-based; settings: in vivo
Summary of the method: (§1)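 CD-1 mice given a single 0.5 mg/kg IV dose in 10% DMSO, 10% Solutol, 80% water. Clearance, Vdss and half-life derived from plasma concentration–time data.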

[2] = Lipophilicity, log D of compound; assay type: physicochemical; settings: octanol/water
[3] = Clearance in CD-1 mouse at 0.5 mg/kg, iv; assay type: ADME, organism-based; settings: in vivo; summary of the method: as §1
[4] = Free drug concentration in mouse brain harboring Kcnt1 L/L mutant at 30 mg/kg, sc; assay type: ADME, organism-based; settings: in vivo
[5] = Free drug concentration in wildtype CD-1 mouse brain at 150 mg/kg, sc; settings: in vivo
[6] = Volume of distribution at steady state in CD-1 mouse at 0.5 mg/kg, iv; assay type: ADME, organism-based; settings: in vivo, read-out: Vdss; summary of the method: as §1
[7] = Metabolic stability in human liver microsomes assessed as intrinsic clearance
[8] = Oral bioavailability in CD-1 mouse at 30 mg/kg; assay type: ADME, organism-based; settings: in vivo

| logD [2] | CLint [7] [µL/min/mg] | further results | Compound |
| --- | --- | --- | --- |
| 3.6 | < 9.6 | half-life [1]: > 20 h; clearance [3]: 2 mL/min/kg; Drug uptake(free) [4]: 270 nM; Drug uptake [5]: 1204 nM; Vd [6]: 1.88 L/kg; bioavailability [8]: 100% | C[C@H](NC(=O)c1cc(C(F)(F)F)nn1C)c1nc(-c2ccnc(C(F)(F)F)c2)no1 |
| 4.4 | 10 |  | COc1cc(-c2noc([C@H](C)NC(=O)c3cc(C(F)(F)F)nn3C)n2)cc(C)n1 |
| 3 | < 9.6 |  | COCc1cc(-c2noc([C@H](C)NC(=O)c3cc(C(F)(F)F)nn3C)n2)ccn1 |
| 3.4 | < 9.6 |  | C[C@H](NC(=O)c1cc(C(F)(F)F)nn1C)c1nc(-c2ccnc(C(F)F)c2)no1 |
| 4.1 | < 9.6 |  | C[C@H](NC(=O)c1cc(C(F)(F)F)nn1C)c1nc(-c2ccnc(C3CC3)c2)no1 |
| 3.8 | 21 |  | COC(C)(C)c1cc(-c2noc([C@H](C)NC(=O)c3cc(C(F)(F)F)nn3C)n2)ccn1 |
| 4.2 | 48 |  | C[C@H](NC(=O)c1cc(C(F)(F)F)nn1C)c1nc(-c2ccnc(N3CCCC3)c2)no1 |
| 3.3 | < 9.6 |  | Cc1cc(-c2noc([C@H](C)NC(=O)c3cc(C(F)(F)F)nn3C)n2)ccn1 |
| 3.4 | < 9.6 |  | COc1cc(-c2noc([C@H](C)NC(=O)c3cc(C(F)(F)F)nn3C)n2)ccn1 |
| 3.4 | 28 |  | CNc1cc(-c2noc([C@H](C)NC(=O)c3cc(C(F)(F)F)nn3C)n2)ccn1 |
| 3.9 | 56 |  | C[C@H](NC(=O)c1cc(C(F)(F)F)nn1C)c1nc(-c2ccnc(N(C)C)c2)no1 |
